The source of these data is PubChem BioAssay AID463079 (The Scripps Research Institute Molecular Screening Center, 2010).

Hit rate of the full screen: of about 330,000 compounds, about 2,000 (0.61%) were called active. Only a selection was taken, and actives are over-represented in it overall. A number with no mark means an inactive call.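 The calls were made as follows: active = inhibition above that plate's mean sample inhibition plus 3 SD (cut at about 26% in these data); inactive = the rest.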

What is called inhibition is the drop in the measured response relative to a control, in per cent.

This assay in a line: ATP-evoked calcium signal inhibitors, parental CHO, primary screen, counter-screen for OX1R antagonist project, cell-based, fluorescence, Fluo-8 calcium dye (AID 463079).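 Also: 0% = ATP-challenged DMSO wells and 100% = DMSO wells without ATP.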 The note with it: parental CHO-K1, ATP-induced calcium, Fluo-8 fluorescence; at 5.6 µM; hits give high values. An outline of the steps:
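material = parental CHO cells | also added = ATP as calcium-mobilizing challenge | dosing = single point at 5.6 µM | detection = intracellular calcium via Fluo-8 no-wash fluorescent dye | read-out = % inhibition | benchmarks = low control ATP plus DMSO, high control DMSO only | repeats = one well per compound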
(The purpose of a counterscreen is to sort out artefacts and off-target activity.)
In the case of `O=C1CC(N2CCN(C(c3ccccc3)c3ccccc3)CC2)C(=O)N1` (stereo not given), the inhibition is -12.9%.
For `COc1ccc(N2CCN(C(=O)CCc3nc(-c4ccc(C)cc4)no3)CC2)cc1` the value was -13.6%; for `Cc1ccc(-c2nc(COC(=O)c3c(C)noc3C)cs2)cc1`, 44.1% (active); for `CC(=O)Nc1ccccc1Sc1ccc2c3c(cccc13)C(=O)N(c1ccc(C)cc1)C2=O`, -4.4%.
On to `COC(=O)c1ccccc1Sc1c(/C=N/OCc2ccc(Cl)cc2)c(C(F)(F)F)nn1C`, for which the inhibition is -7.11%.
Consider `Cc1nn(C)cc1N1C(=O)c2cccc3c(N)ccc(c23)C1=O`, for which the inhibition is 36.8% (active).
`CC[C@]12c3[nH]c4ccc(Cl)cc4c3CCN1C(=O)[C@@H](CC(=O)NCCN1CCOCC1)C[C@@H]2C(=O)N1CCN(C(=O)C2CC2)CC1`: the inhibition was -12.4%.
`CCN1/C(=C\c2ccc3ccccc3[n+]2CC)Sc2cc(C)ccc21`: the inhibition was 79.6% (active).
As to `O=c1c2ccccc2nc2n1C(CSCc1ccccc1)CS2` (stereo not given), the inhibition is 2.02%.
With `O=C(O)c1ccc2c3c(cccc13)C(=O)N(OS(=O)(=O)c1ccccc1)C2=O`, the inhibition is -10.1%.
As for `O=S(N1CCCCCC1)C12CC3CC(CC(C3)C1)C2` (stereo not given), the inhibition is -6.89%.
For `COc1ccc(C(=O)Nc2cc(C)ccc2NC(=O)COc2ccccc2)cc1` the value was -7.7%; for `Cc1ccc(NC(=O)c2sccc2C)cc1[N+](=O)[O-]`, -13%.
Then `COc1cc(OC)c(-n2cc(-c3ccc(Cl)cc3)[nH]c2=O)cc1Cl`, with 39.3% (active).
For `CCCCn1c(SCC(=O)N2CCC(C(=O)OCC)CC2)nc2cc(S(N)(=O)=O)ccc21` the value was -21.9%.
For `Cc1ccc(OCc2cc(C(=O)N(C)CCc3ccccc3)no2)cc1C`, the inhibition was -11.5%.
Then `CC(C)(C)CN1C(=O)C(=O)NC[C@H]1Cc1cccc2ccccc12`, with -9.71%.
Then `Cc1ccc2c(c1)NC(=O)[C@@]1(C)[C@@H](c3ccccc3)[C@H]3COc4ccc(Cl)cc4[C@@H]3N1C2=O`, with -11.9%.
`O=C(CN1CCN(S(=O)(=O)c2cc(Cl)ccc2Cl)CC1)c1ccc(O)c(O)c1`: the inhibition was -11.1%.
For `CN(C)S(=O)(=O)c1ccc(NC(=O)N2CCOCC2)cc1` the value was -16.7%; for `Cc1cc(C(=O)O)c(S(C)(=O)=O)s1`, -2.26%; for `O=C(c1cc(COc2ccc(F)c(F)c2)on1)N1CCOCC1`, -5.07%.
For `Cc1nc2ccccc2cc1OCc1ccc(F)cc1` the value was 54.1% (active); for `COc1ccc(-c2noc(C(C)NS(=O)(=O)c3ccc(NC(C)=O)cc3)n2)cc1` (stereo not given), -2.83%.
For `COc1ccc(-n2c(C)cc(C(=O)COC(=O)c3cc(OC)c(OC)cc3NC(=O)c3cccs3)c2C)cc1` the value was -15.5%; for `Cc1ccc(-n2[nH]c(C)c(/C=N/NC(=O)c3cccc([N+](=O)[O-])c3)c2=O)cc1C`, -2.1%; for `CCN(CC)C(=O)[C@H]1C[C@H](CC(=O)NCC23CC4CC(CC(C4)C2)C3)C(=O)N2CCc3c([nH]c4cc(CCC(=O)N(C)C)ccc34)[C@]12C`, -25.6%.
Consider `S=C(NCC1COc2ccccc2O1)Nc1ccc(Br)cc1` (stereo not given), for which the inhibition is 1.75%.
Regarding `O=C(C1CC(=O)N(c2ccc(F)cc2)C1)N1CCN(c2ccccc2)CC1` (stereo not given), the inhibition was -3.64%.
For `CC(C)Cc1cc(C(=O)NCCc2ccccc2)no1` the value was -2.04%; for `NC(N)=N/N=C/c1ccc(OCc2ccc(Cl)cc2Cl)cc1`, 64.6% (active).
As for `COC(=O)CNC(=O)c1ccc(OC2CCN(C(=O)C3CC3)CC2)cc1`, the inhibition is 2.53%.
Then `CC1(C)C2CCC1(C)C(OC(=O)c1ccc(O)cc1)C2` (stereo not given), with 76.2% (active); and `O=C(NC(Cc1ccccc1)C(=O)N1CCCC(C(F)(F)F)C1)c1ccccc1` (stereo not given), with -16.7%.
Turning to `CC1CC(C)CN(C(=O)COC(=O)c2ccc3ncsc3c2)C1` (stereo not given), the inhibition is -8.36%.
Turning to `CCOC(=O)C1CCN(CC(=O)Nc2ccc(OC)c(S(=O)(=O)N3CCCCC3)c2)CC1`, the inhibition is -13.3%.
Then `CC(=O)c1cccc(OCc2cc(C(=O)NC(C)Cc3cccnc3)no2)c1` (stereo not given), with -20%; and `CCSc1nc(=S)n(CC)c(C)c1C(C)=O`, with -1.19%.
For `Oc1c(Cl)cc(Cl)c(Cl)c1Cc1c(O)c(Cl)cc(Cl)c1Cl` the value was 70.6% (active); for `CC(=O)c1c(C)n(-c2ccc(C)cc2)c2ccc(O)cc12`, 81.6% (active); for `COCCCNc1nc2c(-c3cccc(C)c3)nnn2c2ccc(Cl)cc12`, -27.9%.
In the case of `CN(C)S(=O)(=O)c1ccc(Oc2ccc(S(=O)(=O)N(C)C)cc2)cc1`, the inhibition was 53.5% (active).
With `COc1ccc(CNc2ncnc3ccccc23)cc1`, the inhibition is 30% (active).
On to `Cc1ccc(S(=O)(=O)N2CCN(C(=O)COC(=O)c3c(C)noc3C)CC2)c(C)c1`, for which the inhibition was -5.91%.
For `O=C(CSc1nc(-c2ccccc2)cs1)Nc1cccc([N+](=O)[O-])c1`, the inhibition is -15.2%.
Then `CC1C/C(=N/NC(=O)c2cccs2)CC(C)(C)C1` (stereo not given), with 5.84%.
Then `COc1cccc(CSc2nc3nc(C)cc(C)n3n2)c1`, with 9.68%.
As to `O=C(/C=C/c1ccc(F)cc1)Nc1cccc(S(=O)(=O)Nc2cccc(C(F)(F)F)c2)c1`, the inhibition is -1.97%.
Take `NNC(=O)C1CC(O)CN1S(=O)(=O)c1ccc(Cl)cc1` (stereo not given): the inhibition was -12.3%.
Then `CC(C)CC(CC(C)C)=NNC(=O)c1ccc(CSc2nncn2C)cc1`, with -6.24%; and `OCCN(Cc1ccccc1)Cc1ccc(Cl)cc1`, with -28.2%.
Regarding `CCC(C(=O)Nc1ccc2c(c1)OCCO2)c1ccccc1` (stereo not given), the inhibition was -14.5%.
Consider `Cc1c(NC(=O)CSc2nnc(-c3cccnc3)n2N)c(=O)n(-c2ccccc2)n1C`, for which the inhibition was -5.93%.
For `CCOC(=O)C1CCCN(C(=O)CSc2nnc3nc(C)cc(C)n23)C1` (stereo not given) the value was -13.2%; for `CCOC(=O)c1ccc(NC(=O)CSc2nnc(COc3ccccc3OC)n2C)cc1`, -24.5%.
